The source of these data is ChEMBL document CHEMBL4014350, “Alkoxyurea-Based Histone Deacetylase Inhibitors Increase Cisplatin Potency in Chemoresistant Cancer Cell Lines” (J Med Chem, 2017).

Molecules are shown by their SMILES.

For orientation: IC50 means the concentration at which inhibition is half-maximal.

Assay [1] in a line: Inhibition of HDAC in human CAL27 cells using Boc-Lys(epsilon-Ac)-AMC as substrate preincubated for 18 hrs followed by substrate addition measured after 3 hrs by fluorescence assay. The assay is classed as cell-based. The following applies: CAL-27.
The test system of assay [2] is CAL-27. The experiment in a line: Potentiation of cisplatin-induced cytotoxicity against human CAL27 cells assessed as decrease in cell viability at 10 uM preincubated for 48 hrs followed by cisplatin treatment measured after 72 hrs by MTT assay relative to cisplatin alone. Type of assay: functional. The method, boiled down: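 Cells were preincubated 48 h with HDAC inhibitor, then cisplatin was added over a concentration range for 72 h, with MTT read-out. Shift factor is cisplatin-alone IC50 divided by combination IC50. Data are mean ± SEM of pooled data from at least three independent experiments, each in triplicate. Significance was by t test (p < 0.05).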
Background: Formazan colour is commonly taken as a measure of viable cells.

Assay [3] deals with CAL-27. The experiment in a line: Antiproliferative activity against human CAL27 cells measured after 72 hrs by MTT assay. The assay is classed as functional, cell-based. The following applies: CAL-27, 72 h.
A short description of assay [4]: Antiproliferative activity against human Cal27CisR cells measured after 72 hrs by MTT assay. Type of assay: functional, cell-based.
Assay [5] is described as follows: Inhibition of HDAC in human Cal27CisR cells using Boc-Lys(epsilon-Ac)-AMC as substrate preincubated for 18 hrs followed by substrate addition measured after 3 hrs by fluorescence assay. Type of assay: cell-based.
Assay [6] in a line: Inhibition of HDAC in human A2780 cells using Boc-Lys(epsilon-Ac)-AMC as substrate preincubated for 18 hrs followed by substrate addition measured after 3 hrs by fluorescence assay. Type of assay: cell-based.
The nature of assay [7]: Inhibition of HDAC in human A2780CisR cells using Boc-Lys(epsilon-Ac)-AMC as substrate preincubated for 18 hrs followed by substrate addition measured after 3 hrs by fluorescence assay. The assay is classed as cell-based.
The species named for another assay is Homo sapiens. The experiment in a line: Selectivity ratio of IC50 for HDAC in human A2780 cells to IC50 for HDAC in human A2780CisR cells. Type of assay: cell-based.
In the next assay the test system is A2780cisR. The assay can be described thus: Antiproliferative activity against human A2780cisR cells measured after 72 hrs by MTT assay. Type of assay: functional, cell-based.
For the next assay, the system named is A2780. The experiment in a line: Antiproliferative activity against human A2780 cells measured after 72 hrs by MTT assay. The assay is classed as functional, cell-based. The following applies: A2780, 72 h.
In assay [8] the target is T1, Protein deacetylase HDAC6 (Homo sapiens, UniProt Q9UBN7).
T1 sequence (Q9UBN7 whole entry): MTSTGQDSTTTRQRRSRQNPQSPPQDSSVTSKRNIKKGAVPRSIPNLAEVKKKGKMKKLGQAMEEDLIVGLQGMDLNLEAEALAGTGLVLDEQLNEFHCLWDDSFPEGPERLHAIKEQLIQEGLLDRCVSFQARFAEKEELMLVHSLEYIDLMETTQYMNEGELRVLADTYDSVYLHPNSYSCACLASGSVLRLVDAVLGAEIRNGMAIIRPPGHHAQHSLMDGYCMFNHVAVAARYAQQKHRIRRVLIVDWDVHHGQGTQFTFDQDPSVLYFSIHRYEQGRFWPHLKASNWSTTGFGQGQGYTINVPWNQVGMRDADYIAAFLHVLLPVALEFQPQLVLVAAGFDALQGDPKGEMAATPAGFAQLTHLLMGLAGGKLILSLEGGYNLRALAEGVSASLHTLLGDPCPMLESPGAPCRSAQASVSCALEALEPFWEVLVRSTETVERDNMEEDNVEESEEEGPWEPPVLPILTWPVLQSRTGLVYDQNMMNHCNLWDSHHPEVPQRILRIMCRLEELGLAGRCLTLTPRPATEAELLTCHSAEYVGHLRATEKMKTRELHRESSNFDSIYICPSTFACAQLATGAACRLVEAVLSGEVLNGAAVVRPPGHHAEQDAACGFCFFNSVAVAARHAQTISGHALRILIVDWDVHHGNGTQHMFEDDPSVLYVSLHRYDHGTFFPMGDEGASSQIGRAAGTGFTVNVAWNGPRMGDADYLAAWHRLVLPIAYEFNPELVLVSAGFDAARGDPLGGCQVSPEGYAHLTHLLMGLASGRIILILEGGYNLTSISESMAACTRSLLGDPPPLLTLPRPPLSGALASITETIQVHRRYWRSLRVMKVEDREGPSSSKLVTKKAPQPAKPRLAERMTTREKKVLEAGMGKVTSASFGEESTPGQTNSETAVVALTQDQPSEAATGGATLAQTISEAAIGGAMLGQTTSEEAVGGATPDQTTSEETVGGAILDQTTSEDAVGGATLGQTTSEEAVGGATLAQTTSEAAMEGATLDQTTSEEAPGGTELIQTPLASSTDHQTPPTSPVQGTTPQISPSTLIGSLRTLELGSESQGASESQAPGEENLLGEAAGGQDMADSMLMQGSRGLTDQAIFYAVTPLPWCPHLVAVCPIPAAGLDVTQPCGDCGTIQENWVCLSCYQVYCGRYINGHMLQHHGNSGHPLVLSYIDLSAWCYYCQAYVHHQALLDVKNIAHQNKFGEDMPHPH
The assay can be described thus: Inhibition of full length human recombinant N-terminal GST-tagged HDAC6 expressed in baculovirus infected sf9 cells Z-(Ac)Lys-AMC as substrate measured after 90 mins by fluorescence assay.

A further assay addresses T2, Histone deacetylase 8 (Homo sapiens, UniProt Q9BY41).
T2 sequence (Q9BY41 whole entry): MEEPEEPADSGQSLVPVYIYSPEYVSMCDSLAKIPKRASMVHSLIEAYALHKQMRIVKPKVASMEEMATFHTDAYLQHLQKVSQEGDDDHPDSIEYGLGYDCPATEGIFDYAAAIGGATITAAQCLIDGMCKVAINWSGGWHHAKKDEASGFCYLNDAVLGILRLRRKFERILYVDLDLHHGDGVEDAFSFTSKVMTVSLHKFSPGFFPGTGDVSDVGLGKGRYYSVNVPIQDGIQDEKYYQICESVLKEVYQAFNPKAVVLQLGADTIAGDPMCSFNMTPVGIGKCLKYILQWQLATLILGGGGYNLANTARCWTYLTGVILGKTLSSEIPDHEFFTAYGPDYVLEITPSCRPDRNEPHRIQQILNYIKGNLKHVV
The experiment in a line: Inhibition of human HDAC8 using Z-L-Lys(epsilon-trifluoroacetyl)-AMC as substrate measured after 90 mins by fluorescence assay.

A further assay concerns the target Histone deacetylase 1 (Homo sapiens, UniProt Q13547). The experiment in a line: Inhibition of recombinant full length human C-terminal FLAG/His-tagged HDAC1 expressed in baculovirus infected sf9 cells using Z-(Ac)Lys-AMC as substrate measured after 90 mins by fluorescence assay.
Another assay deals with Histone deacetylase 4 (Homo sapiens, UniProt P56524). The assay can be described thus: Inhibition of recombinant human N-terminal GST-tagged/C-terminal His-tagged HDAC4 expressed in insect cells using Boc-K(Ac)-AMC as substrate by fluorescence assay.
Sequence of Histone deacetylase 4 (P56524 whole entry): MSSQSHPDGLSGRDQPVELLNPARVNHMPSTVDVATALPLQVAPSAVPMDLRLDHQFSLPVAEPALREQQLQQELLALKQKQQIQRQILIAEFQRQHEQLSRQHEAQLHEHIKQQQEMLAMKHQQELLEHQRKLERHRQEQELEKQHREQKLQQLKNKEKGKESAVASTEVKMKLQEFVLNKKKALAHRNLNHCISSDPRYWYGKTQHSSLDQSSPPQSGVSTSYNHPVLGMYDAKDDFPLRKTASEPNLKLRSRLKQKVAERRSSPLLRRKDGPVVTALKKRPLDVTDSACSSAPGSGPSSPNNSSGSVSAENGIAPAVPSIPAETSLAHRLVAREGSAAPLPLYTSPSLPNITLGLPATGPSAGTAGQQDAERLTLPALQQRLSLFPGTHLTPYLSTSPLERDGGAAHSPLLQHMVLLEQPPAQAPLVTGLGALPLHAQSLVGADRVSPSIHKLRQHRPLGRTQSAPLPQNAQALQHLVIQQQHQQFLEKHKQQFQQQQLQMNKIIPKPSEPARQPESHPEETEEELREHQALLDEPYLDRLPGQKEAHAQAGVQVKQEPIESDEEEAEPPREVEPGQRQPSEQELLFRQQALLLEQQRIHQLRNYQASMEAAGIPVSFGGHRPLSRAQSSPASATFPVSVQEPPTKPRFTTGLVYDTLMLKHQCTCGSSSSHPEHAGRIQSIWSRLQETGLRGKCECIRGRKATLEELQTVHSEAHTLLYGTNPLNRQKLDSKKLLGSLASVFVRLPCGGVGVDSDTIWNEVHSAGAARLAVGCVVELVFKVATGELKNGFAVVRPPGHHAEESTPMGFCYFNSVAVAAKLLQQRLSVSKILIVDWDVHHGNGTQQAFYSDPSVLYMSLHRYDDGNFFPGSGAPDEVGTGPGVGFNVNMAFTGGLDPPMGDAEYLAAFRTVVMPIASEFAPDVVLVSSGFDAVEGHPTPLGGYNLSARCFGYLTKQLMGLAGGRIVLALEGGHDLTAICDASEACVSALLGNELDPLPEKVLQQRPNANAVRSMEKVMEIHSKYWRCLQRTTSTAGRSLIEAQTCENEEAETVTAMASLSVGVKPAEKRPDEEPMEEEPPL

Sequence of Histone deacetylase 1 (Q13547 whole entry): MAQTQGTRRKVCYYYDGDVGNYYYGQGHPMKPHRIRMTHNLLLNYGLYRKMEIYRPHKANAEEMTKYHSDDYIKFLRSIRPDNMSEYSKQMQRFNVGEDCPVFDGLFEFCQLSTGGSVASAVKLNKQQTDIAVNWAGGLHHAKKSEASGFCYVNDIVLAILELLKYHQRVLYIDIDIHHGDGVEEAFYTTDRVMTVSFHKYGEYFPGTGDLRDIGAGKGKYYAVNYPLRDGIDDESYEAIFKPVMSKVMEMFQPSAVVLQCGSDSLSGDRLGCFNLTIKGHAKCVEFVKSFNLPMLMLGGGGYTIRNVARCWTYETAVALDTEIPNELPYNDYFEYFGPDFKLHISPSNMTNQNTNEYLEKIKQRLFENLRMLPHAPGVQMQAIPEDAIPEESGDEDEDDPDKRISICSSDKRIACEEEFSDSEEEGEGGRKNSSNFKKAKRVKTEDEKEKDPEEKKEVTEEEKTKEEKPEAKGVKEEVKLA

Turning to `CN1CCc2c(c3ccccc3n2Cc2ccc(C(=O)NO)cc2)C1` [TUBASTATIN A], the IC50 in [1] amounted to 16100 nM; in the assay with CAL-27 [3], 4600 nM; in assay [4] it was 10800 nM; in [5], 12100 nM. Further, the “fold change (FC)” value in the assay on CAL-27 [2] is recorded as 1.1.

On to `O=C(CCCCCCC(=O)Nc1ccccc1)NO` [VORINOSTAT], for which, in assay [6], the concentration for half-maximal inhibition (IC50) was determined as 1680 nM.

Regarding `O=C(CCCCCONC(=O)Nc1ccc2ccccc2c1)NO`, the concentration for half-maximal inhibition (IC50) in assay [1] is 1000 nM; in assay [7], 1600 nM; with CAL-27 [3], 1700 nM; with A2780cisR, 1600 nM; in assay [6], 5100 nM; in the assay with A2780 it was 1400 nM. Moreover, the values for the IC50 in assay [4] and in [5] were 2300 nM and 1000 nM, respectively. In addition, the Ratio IC50 in the assay filed under Homo sapiens fell in the range of 2 to 3.4.

For the molecule `O=C(CCCCCONC(=O)Nc1cccc2ccccc12)NO`, the concentration for half-maximal inhibition (IC50) was 1100 nM in assay [1]; 900 nM in [7]; 1600 nM in the assay on CAL-27 [3]; 7900 nM in the assay with A2780cisR; 1100 nM in assay [6]; 3900 nM in [4]. In assay [5], this molecule had an IC50 of 1000 nM.

`Cc1ccc2cccc(NC(=O)NOCCCCCC(=O)NO)c2n1`: the half-maximal inhibitory concentration (IC50) amounted to 3400 nM in [1]; 1700 nM in assay [7]; 2200 nM in the assay with CAL-27 [3]; 1300 nM in the assay on A2780cisR; 3300 nM in [6]; 4300 nM in the assay on A2780. For the same molecule, the IC50 came to 4700 nM in assay [4] and 2800 nM in assay [5]. Besides, the Ratio IC50 in the assay listed under Homo sapiens lay within 2 to 3.4.

Take `O=C(CCCCCONC(=O)Nc1ccc2ncccc2c1)NO`: the 50% inhibitory concentration (IC50) in [1] is 1400 nM; in assay [7], 2000 nM; in the assay with CAL-27 [3], 5800 nM; in the assay on A2780cisR it was 10500 nM; in assay [6], 2400 nM; in the assay with A2780 it was 27300 nM. Moreover, the concentration for half-maximal inhibition (IC50) in [4] was 7600 nM; in [5] it was 1100 nM.

Turning to `CN(O)C(=O)CCCCCONC(=O)Nc1cccc2ccccc12`, the half-inhibitory concentration (IC50) came to 190000 nM in assay [1]; 43700 nM in the assay with CAL-27 [3]; 44200 nM with A2780cisR; 46800 nM in the assay on A2780; 65800 nM in assay [4]; 204000 nM in assay [5].

For the molecule `COc1cc(NC(=O)NOCCCCCC(=O)NO)c2nc(OC(C)C)cc(C)c2c1Oc1cccc(C(F)(F)F)c1`, the half-inhibitory concentration (IC50) stood at 107000 nM in assay [1]; 3900 nM in the assay with CAL-27 [3]; 3600 nM in the assay on A2780cisR; 149000 nM in [6]; 1700 nM in the assay on A2780; 2900 nM in assay [4]. This molecule also showed a half-maximal inhibitory concentration (IC50) in assay [5] of 56000 nM.

As for `O=C(CCCCCONC(=O)Nc1cnc2ccccc2c1)NO`, the half-maximal inhibitory concentration (IC50) in assay [1] is 1300 nM; in [7], 900 nM; with CAL-27 [3] it was 3000 nM; in the assay on A2780cisR, 11600 nM; in assay [8], 51.7 nM; on Histone deacetylase 8, 11200 nM. Moreover, the IC50 in assay [6] is 1100 nM; in [4] it was 5400 nM; in assay [5] it was 1300 nM; on Histone deacetylase 1, 189 nM; on Histone deacetylase 4 it was above 10000 nM.

As for `O=C(CCCCCONC(=O)Nc1cccc2cccnc12)NO`, the 50% inhibitory concentration (IC50) in [1] turned out to be 900 nM; in [7], 900 nM; in the assay on CAL-27 [3], 1100 nM; in the assay with A2780cisR, 1000 nM; in [6], 2100 nM; in the assay on A2780, 3000 nM. Further, the concentration for half-maximal inhibition (IC50) in assay [4] was found to be 2200 nM; in [5], 900 nM. Also, the Ratio IC50 in the assay filed under Homo sapiens fell in the range of 2 to 3.4.
